Experimental data taken from ChEMBL document CHEMBL2396599, “Design of cell-permeable stapled peptides as HIV-1 integrase inhibitors” (J Med Chem, 2013).
Starred links: 1 amine or outer side, 2 acyl side, 3 side chain; linkers in the order of their positions; H or OH if unused. Positions of bridges follow the written chain, without caps; N, C: chain ends. Non-standard residues stand in square brackets, D forms with d. Residues, ends and D or L forms follow the SMILES beside them. αMeNva(5-ylidene) = C[C@@](CCC=[*:3])(N[*:1])C(=O)[*:2]; X1 = C[C@@](CCCCC=[*:3])(N[*:1])C(=O)[*:2]; X3 = C=CCCCC[C@](C)(N[*:1])C(=O)[*:2]; X2 = C=CC[C@](C)(N[*:1])C(=O)[*:2]; S5 = C=CCCC[C@](C)(N)C(=O)O

Columns and labels:
[1] = biological target: T1, Human immunodeficiency virus type 1 integrase (Human immunodeficiency virus 1, UniProt Q7ZJM1); test: Inhibition of wild type HIV-1 integrase 3' processing activity after 30 mins
Summary of the method: (§1)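 IC₅₀ is the concentration giving 50% inhibition of HIV-1 integrase enzymatic activity, determined separately for 3′-processing and for strand transfer.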

[2] = biological target: T1, Human immunodeficiency virus type 1 integrase; test: Inhibition of wild type HIV-1 integrase strand transfer activity after 30 mins; summary of the method: as §1
[3] = biological target: T1, Human immunodeficiency virus type 1 integrase; test: Inhibition of HIV-1 His6-tagged integrase assessed as inhibition of LEDGF/p75-integrase interaction incubated 30 mins prior to flag-tagged LEDGF/p75 addition measured after 1 hr by AlphaScreen assay
Summary of the method: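 IC₅₀ is the concentration giving 50% inhibition of the interaction between LEDGF/p75 and HIV-1 integrase.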

[4] = Therapeutic index, ratio of CC50 for human MT4 cells to EC50 for Human immunodeficiency virus 1; type: cell-based; conditions: read-out: Ratio CC50/EC50
Summary of the method: (§2)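 Antiviral activity taken as the concentration giving 50% protection of HIV-1-infected MT-4 cells. Cytotoxicity was read as 50% cell death in the same cells. Therapeutic index = CC₅₀/EC₅₀.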

[5] = Cytotoxicity against human MT4 cells by MTT assay; type: cell-based
Summary of the method: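 CC₅₀ was the concentration causing 50% death of MT-4 cells, in the same cells used for the HIV-1 cytoprotection assay. This value feeds the CC₅₀/EC₅₀ ratio.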

[6] = test system: Human immunodeficiency virus 1; test: Antiviral activity against Human immunodeficiency virus 1 infected in human MT4 cells assessed as inhibition of virus-induced cytopathic effect by MTT assay; type: functional, organism-based; conditions: Human immunodeficiency virus 1, MT4; summary of the method: as §2
[7] = test system: Human immunodeficiency virus; test: Antiviral activity against AMD3100-resistant Human immunodeficiency virus; type: functional, organism-based; conditions: Human immunodeficiency virus 1
[8] = test system: MT4; test: Cellular uptake in human MT4 cells at 10 to 500 uM after 1 hr by confocal microscopy; type: ADME, cell-based; conditions: mt4, 1 h
Summary of the method: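 Fluorescein-labelled peptides were incubated with MT-4 cells for 1 h. Confocal z-stacks were taken at 0.3 step, with FITC excited at 488 nm and a cell-membrane dye at 543 nm.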

[9] = Drug uptake in human PANC1 cell nucleus at 40 uM after 1 to 3 hrs by Draq5 staining-based confocal microscopy; type: ADME; conditions: panc-1, 40 µM
Summary of the method: (§3)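 CEM, HCT116 and Panc-1 cells were treated with the fluorescein-labelled stapled peptide for 3 h. Uptake was imaged by confocal microscopy with Draq5 nuclear staining.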

[10] = Drug uptake in human HCT116 cell nucleus at 40 uM after 1 to 3 hrs by Draq5 staining-based confocal microscopy; type: ADME; conditions: hct-116, 40 µM; summary of the method: as §3
[11] = Drug uptake in human CEM cell nucleus at 40 uM after 1 to 3 hrs by Draq5 staining-based confocal microscopy; type: ADME; conditions: ccrf-cem; summary of the method: as §3
[12] = Cellular uptake in human PANC1 cell cytoplasm at 40 uM after 1 to 3 hrs by Draq5 staining-based confocal microscopy; type: ADME; conditions: panc-1, 40 µM; summary of the method: as §3
[13] = Cellular uptake in human HCT116 cell cytoplasm at 40 uM after 1 to 3 hrs by Draq5 staining-based confocal microscopy; type: ADME; conditions: hct-116, 40 µM; summary of the method: as §3
[14] = Cellular uptake in human CEM cytoplasm at 40 uM after 1 to 3 hrs by Draq5 staining-based confocal microscopy; type: ADME; summary of the method: as §3

T1 sequence (Q7ZJM1 whole entry): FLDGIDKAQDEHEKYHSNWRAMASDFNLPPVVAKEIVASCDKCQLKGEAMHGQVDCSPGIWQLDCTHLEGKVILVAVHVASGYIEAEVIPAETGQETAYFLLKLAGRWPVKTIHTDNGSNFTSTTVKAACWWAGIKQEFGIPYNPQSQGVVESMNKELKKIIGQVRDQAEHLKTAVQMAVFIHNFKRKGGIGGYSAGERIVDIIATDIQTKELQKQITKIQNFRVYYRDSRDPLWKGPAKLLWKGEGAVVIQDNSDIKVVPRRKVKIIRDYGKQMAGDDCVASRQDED

SMILES: C=CCCC[C@](C)(NC(=O)CNC(=O)[C@H](C)NC(=O)[C@H](CC(C)C)NC(=O)[C@](C)(CCCC=C)NC(=O)[C@H](CC(C)C)NC(=O)[C@H](CC(C)C)NC(=O)[C@H](Cc1ccccc1)NC(=O)[C@H](Cc1ccc(O)cc1)NC(=O)[C@H](C)NC(=O)[C@@H](N)[C@@H](C)O)C(=O)N[C@@H](Cc1c[nH]c2ccccc12)C(=O)O (H-TAYFLL[S5]LAG[S5]W-OH)
- IC50 [1]: > 100 µM
- IC50 [2]: > 100 µM

SMILES: CC(C)C[C@H](NC(=O)[C@H](Cc1ccccc1)NC(=O)[C@H](Cc1ccc(O)cc1)NC(=O)[C@H](C)NC(=O)[C@@H](N)[C@@H](C)O)C(=O)N[C@@H](CC(C)C)C(=O)N[C@@]1(C)CCC/C=C/CCC[C@@](C)(C(=O)N[C@@H](Cc2c[nH]c3ccccc23)C(=O)O)NC(=O)CNC(=O)[C@H](C)NC(=O)[C@H](CC(C)C)NC1=O (H-TAYFLL[S5]LAG[S5]W-OH; staple (E) 7-11)
- IC50 [1]: > 100 µM
- IC50 [2]: > 100 µM

SMILES: C=CCCC[C@](C)(NC(=O)[C@H](CC(C)C)NC(=O)[C@@H](NC(=O)[C@H](CC(C)C)NC(=O)[C@](C)(CCCC=C)NC(=O)[C@H](Cc1ccccc1)NC(=O)[C@H](Cc1ccc(O)cc1)NC(=O)[C@H](C)NC(=O)[C@@H](N)[C@@H](C)O)[C@@H](C)CC)C(=O)NCC(=O)N[C@@H](CCCNC(=N)N)C(=O)N[C@@H](Cc1c[nH]c2ccccc12)C(=O)O (H-TAYF[S5]LIL[S5]GRW-OH)
- IC50 [1]: 15 µM
- IC50 [2]: 11 µM
- IC50 [3]: > 100 µM
- selectivity ratio [4]: 1.6
- CC50 [5]: 18 µM
- EC50 [6]: 11 µM

SMILES: CC[C@H](C)[C@@H]1NC(=O)[C@H](CC(C)C)NC(=O)[C@@](C)(NC(=O)[C@H](Cc2ccccc2)NC(=O)[C@H](Cc2ccc(O)cc2)NC(=O)[C@H](C)NC(=O)[C@@H](N)[C@@H](C)O)CCC/C=C\CCC[C@@](C)(C(=O)NCC(=O)N[C@@H](CCCNC(=N)N)C(=O)N[C@@H](Cc2c[nH]c3ccccc23)C(=O)O)NC(=O)[C@H](CC(C)C)NC1=O (H-TAYF[S5]LIL[S5]GRW-OH; staple (Z) 5-9)
- IC50 [1]: 22 µM
- IC50 [2]: 25 µM
- EC50 [7]: 4.3 µM
- IC50 [3]: 5 µM
- selectivity ratio [4]: 8
- CC50 [5]: 41 µM
- EC50 [6]: 5 µM

SMILES: CC(C)C[C@@H]1NC(=O)[C@H](CCCCN)NC(=O)[C@H](CC(C)C)NC(=O)[C@@](C)(NC(=O)[C@H](Cc2ccccc2)NC(=O)[C@H](Cc2ccc(O)cc2)NC(=O)[C@H](C)NC(=O)[C@@H](N)[C@@H](C)O)CCC/C=C\CCC[C@@](C)(C(=O)NCC(=O)N[C@@H](CCCNC(=N)N)C(=O)N[C@@H](Cc2c[nH]c3ccccc23)C(=O)O)NC1=O (H-TAYF[S5]LKL[S5]GRW-OH; staple (Z) 5-9)
- IC50 [1]: 9 µM
- IC50 [2]: 6 µM
- IC50 [3]: 14 µM
- selectivity ratio [4]: 3
- CC50 [5]: 50 µM
- EC50 [6]: 20 µM

SMILES: CC(C)C[C@@H]1NC(=O)[C@H](CCCCN)NC(=O)[C@H](CC(C)C)NC(=O)[C@@](C)(NC(=O)[C@H](Cc2ccccc2)NC(=O)[C@H](Cc2ccc(O)cc2)NC(=O)[C@H](C)NC(=O)[C@@H](N)[C@@H](C)O)CCCC/C=C/CCCC[C@@](C)(C(=O)NCC(=O)N[C@@H](CCCNC(=N)N)C(=O)N[C@@H](Cc2c[nH]c3ccccc23)C(=O)O)NC1=O (H-TAYF[X1]LKL[X1]GRW-OH; staple (E) 5-9)
- IC50 [1]: 48 µM
- IC50 [2]: 44 µM

SMILES: C=CC[C@](C)(NC(=O)[C@H](CC(C)C)NC(=O)[C@H](CCCCN)NC(=O)[C@H](CC(C)C)NC(=O)[C@](C)(CC=C)NC(=O)[C@H](Cc1ccccc1)NC(=O)[C@H](Cc1ccc(O)cc1)NC(=O)[C@H](C)NC(=O)[C@@H](N)[C@@H](C)O)C(=O)NCC(=O)N[C@@H](CCCNC(=N)N)C(=O)N[C@@H](Cc1c[nH]c2ccccc12)C(=O)O (H-TAYF[X2]LKL[X2]GRW-OH)
- IC50 [1]: > 333 µM
- IC50 [2]: > 111 µM

SMILES: C=CCCCC[C@](C)(NC(=O)[C@H](CC(C)C)NC(=O)[C@H](CCCCN)NC(=O)[C@H](CC(C)C)NC(=O)[C@](C)(CCCCC=C)NC(=O)[C@H](Cc1ccccc1)NC(=O)[C@H](Cc1ccc(O)cc1)NC(=O)[C@H](C)NC(=O)[C@@H](N)[C@@H](C)O)C(=O)NCC(=O)N[C@@H](CCCNC(=N)N)C(=O)N[C@@H](Cc1c[nH]c2ccccc12)C(=O)O (H-TAYF[X3]LKL[X3]GRW-OH)
- IC50 [1]: 61 µM
- IC50 [2]: 43 µM

SMILES: CC(C)C[C@@H]1NC(=O)[C@H](CCCCN)NC(=O)[C@H](CC(C)C)NC(=O)[C@@](C)(NC(=O)[C@H](Cc2ccccc2)NC(=O)[C@H](Cc2ccc(O)cc2)NC(=O)[C@H](C)NC(=O)[C@@H](N)[C@@H](C)O)CC/C=C/CC[C@@](C)(C(=O)NCC(=O)N[C@@H](CCCNC(=N)N)C(=O)N[C@@H](Cc2c[nH]c3ccccc23)C(=O)O)NC1=O (H-TAYF[αMeNva(5-ylidene)]LKL[αMeNva(5-ylidene)]GRW-OH; staple (E) 5-9)
- IC50 [1]: 90 µM
- IC50 [2]: 83 µM
- IC50 [3]: 14 µM
- CC50 [5]: 40 µM
- EC50 [6]: > 40 µM

SMILES: CC(C)C[C@H](NC(=O)[C@H](CCCCN)NC(=O)[C@H](CC(C)C)NC(=O)[C@]1(C)CCC/C=C\CCC[C@](C)(N)C(=O)N[C@@H](C)C(=O)N[C@@H](Cc2ccc(O)cc2)C(=O)N[C@@H](Cc2ccccc2)C(=O)N1)C(=O)N[C@@H](C)C(=O)NCC(=O)N[C@@H](CCCNC(=N)N)C(=O)N[C@@H](Cc1c[nH]c2ccccc12)C(=O)O (H-[S5]AYF[S5]LKLAGRW-OH; staple (Z) 1-5)
- IC50 [1]: 53 µM
- IC50 [2]: 19 µM
- IC50 [3]: > 100 µM
- selectivity ratio [4]: 6
- CC50 [5]: 25 µM
- EC50 [6]: 4 µM

SMILES: CC(C)C[C@H](NC(=O)[C@H](CCCCN)NC(=O)[C@H](CC(C)C)NC(=O)[C@H](CC(C)C)NC(=O)[C@H](Cc1ccccc1)NC(=O)[C@H](Cc1ccc(O)cc1)NC(=O)[C@H](C)NC(=O)[C@@H](NC(=O)c1ccc2c(c1)C(=O)OC21c2ccc(O)cc2Oc2cc(O)ccc21)[C@@H](C)O)C(=O)N[C@@H](C)C(=O)NCC(=O)N[C@@H](CCCNC(=N)N)C(=O)N[C@@H](Cc1c[nH]c2ccccc12)C(=O)O (mixture of isomers)
- IC50 [1]: 17.5 µM
- IC50 [2]: 6.2 µM
- Drug uptake [8]: Not Active
- IC50 [3]: 25 µM
- selectivity ratio [4]: 5
- CC50 [5]: 70 µM
- EC50 [6]: 13 µM

SMILES: CC(C)C[C@@H]1NC(=O)[C@H](CCCCN)NC(=O)[C@H](CC(C)C)NC(=O)[C@@](C)(NC(=O)[C@H](Cc2ccccc2)NC(=O)[C@H](Cc2ccc(O)cc2)NC(=O)[C@H](C)NC(=O)[C@@H](NC(=O)c2ccc3c(c2)C(=O)OC32c3ccc(O)cc3Oc3cc(O)ccc32)[C@@H](C)O)CCC/C=C\CCC[C@@](C)(C(=O)NCC(=O)N[C@@H](CCCNC(=N)N)C(=O)N[C@@H](Cc2c[nH]c3ccccc23)C(=O)O)NC1=O (mixture of isomers)
- IC50 [1]: 5 µM
- IC50 [2]: 6 µM
- Drug uptake [9]: Active
- Drug uptake [10]: Active
- Drug uptake [11]: Active
- Drug uptake [12]: Active
- Drug uptake [13]: Active
- Drug uptake [14]: Active
- Drug uptake [8]: Active
- IC50 [3]: 25 µM
- selectivity ratio [4]: > 11
- CC50 [5]: > 125 µM
- EC50 [6]: 11 µM
